Most compounds without a hit are left out; they make up all but 2.6% or so of the library.
MC4R antagonist – blocks human MC4R cAMP signaling | P32245 | 0.48% of 360,000 active | MC4R-expressing cells, MTII-stimulated cAMP, LANCE TR-FRET | inhibition, % at 6.5 µM | AID 540295;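 active means inhibition above its plate's cutoff, the mean of tested wells on that plate plus 3 SD, cut at about 29% in these data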;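 further: 0% = Melanotan II alone and 100% = Melanotan II plus saturating MCL0020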
Target sequence (P32245 whole entry, looked up): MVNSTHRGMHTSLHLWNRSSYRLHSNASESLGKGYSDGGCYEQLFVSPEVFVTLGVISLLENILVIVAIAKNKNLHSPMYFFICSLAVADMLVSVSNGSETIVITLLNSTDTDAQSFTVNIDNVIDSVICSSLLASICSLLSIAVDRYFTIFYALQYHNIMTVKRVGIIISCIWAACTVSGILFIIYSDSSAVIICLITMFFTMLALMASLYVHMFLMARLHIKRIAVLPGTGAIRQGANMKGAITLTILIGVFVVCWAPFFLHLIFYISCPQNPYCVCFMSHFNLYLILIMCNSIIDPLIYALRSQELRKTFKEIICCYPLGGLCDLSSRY
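System: U2OS cells stably expressing human melanocortin 4 receptor (MC4R). Reagent: Melanotan II challenge after compound preincubation. Doses: 6.5 µM. Times: 30-min compound, 1-h challenge, 1-h detection, room temperature. Measured by: TR-FRET with Eu-cAMP and labeled anti-cAMP, 671 nm. Replicates: singlicate.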
Granule exo inh – lytic granule exocytosis inhibition | 0.66% of 360,000 active | TALL-104 LAMP-1 surface exposure, flow cytometry; cells stimulated with thapsigargin and PMA | inhibition, % at 10 µM;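 active means inhibition above about 55%, limit read from the data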
ABCB6 inh MLPCN – inhibitors of human ABC transporter ABCB6; Q9NP58; K562-ABCB6 porphyrin accumulation, flow cytometry, 1 h; active compounds read low; fluorescence ratio to DMSO, % at 10 µM; 0.19% of 360,000 active; AID 602162;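 active means fluorescence ratio to DMSO below 75%, the collection mean minus 3 SD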;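 further: signal is porphyrin accumulated inside mitochondria; 100% equals median channel fluorescence of DMSO control wells; lower ratio means ABCB6 inhibition with less porphyrin fluorescence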
MC4R barr agon – human MC4R agonism via beta-arrestin. P32245. U2OS MC4R beta-arrestin complementation, luminescence; percent of melanotan II response, DMSO zero. activation, % at 8.9 µM. 0.98% of 360,000 active. AID 540308;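 active means activation above a per-plate cutoff, the mean activation of sample wells on that plate plus 3 SD, cut at about 8% in these data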
hiPSC survival – enhancers of human iPSC single-cell survival; hiPSC single-cell survival, ATPlite luminescence; 100% = ROCK inhibitor wells, 0% = DMSO; survival enhancement, % at 20 µM; 0.044% of 360,000 active; AID 602274; in the data active means survival enhancement above about 18%;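 further: cells exposed to compounds for 16 hours before the ATP read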
Tb MetRS inh – Trypanosoma brucei MetRS inhibition; purified T. brucei MetRS, ATP depletion, Kinase-Glo luminescence; inhibition, % at 11.9 µM; 0.4% of 360,000 active; AID 624268;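 active means inhibition above a per-plate cutoff of the control wells' mean inhibition plus 3 SD, cut at about 5.5% in these data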;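 further: 0% = DMSO wells median and 100% = median of wells with control inhibitor compound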
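Test system: purified T. brucei MetRS enzyme. Also added: ATP, methionine and E. coli bulk tRNA substrates. Compound: 11.9 µM single point. Schedule: 15 min enzyme-compound preincubation, 2 h reaction, 10 min detection, 25 °C. Signal: luciferase luminescence of residual ATP, Kinase-Glo. Evaluation: percent inhibition versus plate control medians. Controls: DMSO wells, low control.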
ABCB6 blocker 1 – inhibitors of human ABC transporter ABCB6; shares compounds with ABCB6 inh MLPCN; K562-ABCB6 porphyrin accumulation, flow cytometry, 1 h; active compounds read low; ratio response (% of DMSO), % at 10 µM; 700 tested, under 10 active;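 active means repeat-averaged ratio response below 75% of DMSO, the collection mean minus 3 SD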;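 further: median porphyrin fluorescence at 575 nm with 488 nm excitation from mitochondria; lower ratio means less porphyrin signal so ABCB6 inhibition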
Active calls of the source: *; . = no result shown.

SMILES	MC4R antagonist	Granule exo inh	ABCB6 inh MLPCN	MC4R barr agon	hiPSC survival	Tb MetRS inh	ABCB6 blocker 1
COc1ccc(C(=O)NC2=NCCS2)cc1	1.9	26.1	74.0*	-2.2	1.2	-0.9	97.0
CCOC(=O)C1CCN(C(=O)c2cccc(S(=O)(=O)N(C)C3CCCCC3)c2)CC1	12.3	13.8	93.0	0.5	0.2	-0.6	.
CC1(C(=O)NS(=O)(=O)c2ccc(F)cc2F)CCN1C(=O)CCc1ccc(Cl)cc1Cl (centres undefined)	1.3	-0.9	101.0	-0.9	1.7	-0.1	100.0
COc1ccc(NS(=O)(=O)c2cccc(C(=O)NC3CCC(O)CC3)c2)cc1 (centres undefined)	2.1	0.5	95.0	-1.2	-0.3	-0.5	.
CCN1C(=O)CSc2ccc(C(=O)NCc3ccco3)cc21	3.2	2.9	53.0*	-0.6	0.8	-0.8	101.0
Cc1ccc2oc(=O)c3cnn(CC(=O)NCCc4ccsc4)c3c2c1	6.5	2.2	54.0*	-2.0	0.4	-0.5	103.0
CCCc1cc(C(=O)Cc2ccc(C(=O)OCC)o2)c(O)cc1O	4.3	-2.1	88.0	1.8	-1.8	0.4	.
O=C(c1nnc(Cc2ccc(Cl)cc2)o1)N1CCOCC1	2.6	0.9	100.0	-1.2	-1.4	-0.5	.
CCOC(=O)CNC(=O)CCc1nnc2ccc(N3CCC(C)CC3)nn12	17.0	-7.9	98.0	0.0	1.0	-0.5	99.0
O=C(NCc1ccco1)C(=O)c1cn(CC(=O)N2CCCC2)c2ccccc12	9.8	-5.2	104.0	-0.4	3.4	-0.4	.
O=C(CN1C(=O)COc2ccc(S(=O)(=O)N3CCCCC3)cc21)NCc1ccccc1Cl	2.3	2.3	99.0	-3.2	0.1	0.1	.
COc1ccccc1Cn1nnc2c(=O)[nH]c(C3CCN(C(=O)c4ccccc4Cl)CC3)nc21	3.6	1.6	99.0	-1.8	2.9	-0.7	100.0
CCc1ccc(NC(=O)C2C3/C=C\CCCCC32)cc1 (centres undefined)	0.4	-0.8	86.0	2.7	0.8	-0.5	.
O=S(=O)(NCC1CCCO1)c1cc(Cl)ccc1Br (centres undefined)	0.8	2.8	24.0*	0.4	-1.0	-0.4	100.0
CCc1ccc(CNC(=O)C2Cc3cc(S(=O)(=O)N4CCCC4)ccc3N2C(C)=O)cc1 (centres undefined)	-1.5	0.2	5.0*	-0.9	-0.5	-0.5	99.0
CC1(C(=O)NS(=O)(=O)c2ccc(C#N)cc2)CCN1C(=O)CCc1ccc(Cl)cc1Cl (centres undefined)	7.4	-8.1	73.0*	-0.3	2.7	0.6	100.0
Clc1ccc(CNc2nc(N3CCOCC3)nc(N3CCOCC3)n2)cc1	-6.2	5.8	11.0*	2.7	-1.3	-1.0	97.0
CC(=O)N1C(=O)C2(C(C#N)=C(N)Oc3c2c(C)nn3-c2ccccc2)c2ccccc21 (centres undefined)	-1.4	3.9	44.0*	1.4	-3.9	0.2	101.0
CCCCCN(C(=O)CCC(=O)OCC(=O)Nc1cccc(CC)c1)c1c(N)n(CCCC)c(=O)[nH]c1=O	6.0	6.4	74.0*	-2.3	0.3	-0.7	101.0
CCOc1ccc(N2C(=O)Cc3ccccc3C2=O)cc1	1.4	-1.3	73.0*	-2.0	-0.4	0.1	102.0
COc1ccc(N2CCN(C(=O)CCCCCn3c(=S)[nH]c4ccc(N5CCOCC5)cc4c3=O)CC2)cc1	18.3	-1.6	73.0*	-2.8	-0.6	-0.3	96.0
CCN1C(=O)C2(C(C(=O)c3ccc(C)o3)=C(O)C(=O)N2CCCN2CCOCC2)c2ccccc21 (centres undefined)	4.0	0.3	97.0	0.3	3.8	-0.4	.
CC1CCC(C(C)C)C(OC(=O)COC(=O)c2cccn2C)C1 (centres undefined)	10.3	-0.1	92.0	-1.3	3.5	0.5	.
Cc1ccccc1C(=O)NNC(=O)Cc1ccccc1	5.6	-5.4	99.0	-0.9	1.1	-1.0	.
CC(=O)c1cccc(NC(=O)c2ccc3c(Cl)c4c(nc3c2)CCCC4)c1	4.2	-9.3	73.0*	2.7	-0.6	0.1	102.0
